Only a selection was taken, and hits are over-represented in it overall.
S1P4 antag = human S1P4 receptor antagonism; inhibition, % at 4.98 µM; actives 0.26% (n = 220,000); S1P4-expressing cells, antagonist mode, reporter read-out; O95977; in the data active = inhibition above about 29%
Mdm2 ligase inh = inhibitors of human Mdm2 E3 ubiquitin ligase | cell-based MDM2 ubiquitination luciferase reporter, 2 h; 0 = plate control, 100 = twice control, blank-subtracted | actives 0.11% (n = 210,000) | Q00987 | signal enhancement, % at 5 µM | AID 1230;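 active = signal enhancement of 30% or more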;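 note: luminescence tracks abundance of the self-degrading MDM2-luciferase fusion protein; higher signal means inhibition of MDM2 E3 ligase activity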
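System: stable MDM2–luciferase fusion reporter cells / Input: 2000 cells seeded into each well / Schedule: 4 h settle plus 2 h compound, 37 °C / Compound: single-point 5 µM / Buffer or medium: cells held in DMEM / Benchmarks: control and blank well means / Evaluation: percent signal gain over controls, blank-subtracted / Measured by: luciferase luminescence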
S1P4 agonist = activates the human S1P4 receptor; activation, % at 4.98 µM; S1P4-expressing cell line, agonist reporter assay; actives 0.35% (n = 220,000); AID 1509; in the data active = activation above about 11%
S1P3 antag = antagonists of human S1P3 receptor; Q99500; CHO S1P3 NFAT-BLA reporter, FRET fluorescence, antagonist mode; inhibition, % at 4.98 µM; actives 0.27% (n = 170,000);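 active = inhibition above the plate cutoff, the mean inhibition of test wells on that plate plus 3 SD, cut at about 28% in these data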;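 note: cells challenged with S1P at its EC80 of 0.8 µM; blue over green emission ratio from cleaved BLA substrate after 4 h stimulation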
Target sequence (Q99500 whole entry, looked up): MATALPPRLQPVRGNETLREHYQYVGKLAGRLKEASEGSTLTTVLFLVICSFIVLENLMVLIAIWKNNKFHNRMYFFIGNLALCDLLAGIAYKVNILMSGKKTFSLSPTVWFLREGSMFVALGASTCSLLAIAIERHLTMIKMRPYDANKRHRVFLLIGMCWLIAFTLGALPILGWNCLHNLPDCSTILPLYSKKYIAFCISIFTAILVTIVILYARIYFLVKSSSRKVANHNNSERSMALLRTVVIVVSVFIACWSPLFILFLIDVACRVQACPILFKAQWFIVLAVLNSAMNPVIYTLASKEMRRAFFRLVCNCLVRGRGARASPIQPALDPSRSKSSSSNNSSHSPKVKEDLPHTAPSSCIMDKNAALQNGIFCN
L major viab = Leishmania major promastigote growth inhibition; Leishmania major promastigotes, resazurin fluorescence viability; inhibition, % at 10 µM; actives 9% (n = 200,000); AID 1063; in the data active = inhibition above about 50%;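 note: promastigotes grown with compound for 44 hours at 28 °C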
Hits are given with their value; n = inactive; x = no result shown.

SMILES	S1P4 antag	Mdm2 ligase inh	S1P4 agonist	S1P3 antag	L major viab
O=C(c1ccc(=O)[nH]n1)N1CCN(S(=O)(=O)c2ccc3ccccc3c2)CC1	n	n	n	n	n
CC1(C)NC(=O)N(CCCCOc2ccc(Cl)cc2C=O)C1=O	n	x	n	n	57.0
Cc1cc(C)nc(N2CCN(c3nnnn3-c3ccccc3)CC2)n1	n	n	n	n	n
COc1ccc(/C=C/C(=O)NCCN2CCOCC2)cc1OC	n	n	n	n	n
Clc1cccc(Nc2nc(-c3cccnc3)cs2)c1	n	n	n	n	54
COc1ccc2c(Cl)c(C(=O)N/N=C/c3ccc4c(c3)OCO4)sc2c1	n	n	n	x	96.8
COc1ccc(C(=O)NC(CC(=O)O)c2cc([N+](=O)[O-])ccc2Cl)c(SC)c1 (stereo unspecified)	n	n	n	n	n
COC(=O)[C@@H]1CCCN1Cc1nc(Cc2ccccc2F)no1	n	n	n	n	n
Cc1ccc(NC(=O)CN2CCC(NC(=O)Cc3ccccc3)CC2)cc1C	n	n	n	x	n
O=C(O)Cc1c(C(=O)O)[nH]c2ccc(C(=O)O)cc12	n	x	n	n	x
O=C(CSc1cccc[n+]1[O-])Nc1cc(S(=O)(=O)N2CCOCC2)ccc1Cl	n	n	n	n	67.9
CC(=O)c1ccc(NC(=O)C(C)NCc2ccccc2Cl)cc1 (stereo unspecified)	n	n	n	n	n
CCN1CCN(C(CNS(=O)(=O)c2ccc(OC)cc2)c2cccnc2)CC1 (stereo unspecified)	n	n	n	n	n
Cc1ccn2c(C(=O)N/N=C\c3ccc4c(c3)OCO4)c(C)nc2c1	n	n	n	n	85
N#CCSc1nc(Nc2ccc3c(c2)OCO3)c2ccccc2n1	n	n	n	x	n
CC(NC(=O)CSc1nnc(-c2cccnc2)n1N)c1ccccc1 (stereo unspecified)	n	n	n	n	n
CN1CCC(OC(=O)c2ccc(Br)cc2)CC1	n	x	n	x	84.9
CCOC(=O)c1c(C)[nH]c(C)c1C(=O)COC(=O)c1cccc(S(=O)(=O)NC)c1	n	n	n	n	80
COc1ccc(CN(Cc2ccccn2)S(=O)(=O)c2ccc(-n3cnnn3)cc2)cc1	n	n	n	n	n
N=C1c2ccccc2CN1c1ccc(N2CCOCC2)c(S(=O)(=O)Nc2ccc(Cl)cc2)c1	n	n	n	n	x
COc1ccc(O)c(C(=O)CC(=O)c2ccccc2)c1	n	n	n	n	n
COc1cccc(CNCC(O)(c2ccc(Cl)cc2)c2ccc(Cl)cc2)c1	n	n	n	x	65
COc1ccc(O)c(/C=N/NC(=O)c2ccc(OCc3cccc(Br)c3)cc2)c1	n	n	n	x	97
Cc1ccc2nc(NC(=S)NC(=O)c3cccs3)sc2c1	n	n	n	x	59
CN1CCN(S(=O)(=O)c2ccc(NC(=S)NC(=O)C3CCCC3)cc2)CC1	n	n	n	n	n
SMILES	S1P4 antag	Mdm2 ligase inh	S1P4 agonist	S1P3 antag	L major viab
Cc1cc(Oc2nc3c(C)cccn3c(=O)c2/C=C(\C#N)S(=O)(=O)c2ccc(Cl)cc2)ccc1Cl	n	n	n	n	80
O=C1CCc2cc(S(=O)(=O)N3CCN(Cc4ccc5c(c4)OCO5)CC3)ccc2N1	n	n	n	n	n
Cc1c(C(=O)OCC(=O)NCc2ccc3c(c2)OCO3)cccc1[N+](=O)[O-]	n	n	n	n	n
COc1ccc(CNCC(O)COc2cccc3c2OC(C)(C)C3)cc1 (stereo unspecified)	n	n	n	n	86
O=C(COC(=O)/C=C/c1ccc([N+](=O)[O-])cc1)NC(c1ccccc1)c1ccccc1	n	n	n	n	n
COc1cccc(/C=C/C(=O)c2cccc([N+](=O)[O-])c2)c1OC	n	n	n	n	100
COC(=O)C1=C(SC)N(c2ccccc2)C(c2ccccc2)CC1=O (stereo unspecified)	n	n	n	n	n
COc1ccc(C(C(=O)NC2CCCC2)N(Cc2ccc(C)cc2)C(=O)c2ccn[nH]2)cc1OC (stereo unspecified)	n	n	n	x	n
CCOc1ccc(-n2c(SCC(=O)NCc3ccco3)nnc2-c2c[nH]c3ccccc23)cc1	n	n	n	x	93
O=C(CCc1ccc(Oc2cc([N+](=O)[O-])cc([N+](=O)[O-])c2)cc1)Nc1cccc(Cl)c1	n	n	n	n	100.1
